The values that follow come from ChEMBL document CHEMBL5030518, “Phorbol Diesters and 12-Deoxy-16-hydroxyphorbol 13,16-Diesters Induce TGFα Release and Adult Mouse Neurogenesis” (2021).

In experiment [1] the test system is Neural Progenitor Cell. Kind of experiment: Induction of cell proliferation in mouse SVZ-derived neural progenitor cells assessed as neurosphere formation at up to 0.5 uM measured after 72 hrs by phase contrast microscopic analysis. Type of experiment: functional, tissue-based. The note with it: dose microM <=0.5, time 72.0 hrs. In a few lines:
(§1)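 NPCs were isolated from the SVZ of postnatal day 7 CD1 mice and grown as floating neurospheres with bFGF. Increasing compound concentrations were added at seeding. After 72 h, neurosphere area was measured from phase-contrast images and expressed as % of bFGF-only control. Runs were in triplicate, at least […] independent times; mean ± SEM of nine measurements, two-tailed unpaired t-test.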

The subject of experiment [2] is Brain. Kind of experiment: Induction of neurogenesis in CD-1 mouse brain at 5 uM, INH administered once daily for 3 days by confocal microscopic analysis. The note with it: time 3.0 day. It is filed as functional, tissue-based. In short, it runs like this:
(§2)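 Male CD1 mice, 2 months old, received 12 μL/day intranasally for 3 days, given as 3 μL portions alternating nostrils with the neck extended. Vehicle was saline; treatment was randomized and coded. BrdU 100 mg/kg i.p. was given on the last day. BrdU and DCX in the SVZ were detected by immunohistochemistry in every fifth section (6–8 per brain) at 20×, with blinded counting. n = 6/group; t-test versus vehicle.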

In experiment [3] the test system is Brain. As to the kind of experiment: Induction of neurogenesis in CD-1 mouse brain assessed as increase in total neuronal progenitors double cortin cells at 10 nM, INH administered once daily for 3 days by confocal microscopic analysis. It is filed as functional, tissue-based. The note with it: time 3.0 day. In short, it runs like this:
as §2

Experiment [4] deals with Brain. Kind of experiment: Induction of neurogenesis in CD-1 mouse brain at 10 nM, INH administered once daily for 3 days by confocal microscopic analysis. The note with it: time 3.0 day. Type of experiment: functional, tissue-based. In short, it runs like this: as §2
In experiment [5] the test system is Brain. Kind of experiment: Induction of neurogenesis in CD-1 mouse brain assessed as increase in number of BrdU labeled proliferating cells at 10 nM, INH administered once daily for 3 days by confocal microscopic analysis. The note with it: time 3.0 day. Type of experiment: functional, tissue-based. In a few lines:
as §2

Experiment [6] has as its system Brain. Kind of experiment: Induction of neurogenesis in CD-1 mouse brain at 100 nM, INH administered once daily for 3 days by confocal microscopic analysis. Type of experiment: functional, tissue-based. The note with it: time 3.0 day. In a few lines: as §2
In experiment [7] the test system is Brain. As to the kind of experiment: Induction of neurogenesis in CD-1 mouse brain assessed as increase in number of proliferative neuronal progenitors at 10 nM, INH administered once daily for 3 days by confocal microscopic analysis. It is filed as functional, tissue-based. The note with it: time 3.0 day. In short, it runs like this:
as §2

Experiment [8] is described as follows: Induction of TGFalpha release in serum-starved HEK293T cells coexpressing GFP fused mCherry assessed as reduction in mCherry/GFP ratio at 0.5 uM measured up to 180 mins by time-lapse microscopic analysis relative to control. Type of experiment: functional, Homo sapiens, HEK-293T. Further details: scale not given: the % may be the effect or the level left. The note with it: time min <=180. In a few lines: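 HEK293T transfected with mCherry-TGFα-GFP fusion (mCherry N-terminal, GFP C-terminal), left overnight, then serum-starved 30 min in serum-free FluoroBrite DMEM. Compound added at 0.5 µM; live time-lapse imaging over 180 min. Membrane mCherry/GFP ratio normalized to pre-stimulation average; mean normalized ratio, n = 40.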

Experiment [9] deals with Brain. Kind of experiment: Induction of neurogenesis in CD-1 mouse brain assessed as increase in number of proliferative neuronal progenitors at 5 uM, INH administered once daily for 3 days by confocal microscopic analysis. The note with it: time 3.0 day. It is filed as functional, tissue-based. In a few lines:
(§3)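 Healthy 2-month-old male CD1 mice given intranasal solution daily for 3 days, 12 µL/day in saline vehicle (3 µL per delivery, alternating nostrils). BrdU 100 mg/kg i.p. on the last day. SVZ sections immunostained for BrdU and DCX. Positive cells counted blinded in every fifth section (6–8 per brain) at 20×. Values are per mm3; mean ± SEM, n = 6 per group.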

Experiment [10] concerns Neural Progenitor Cell. Kind of experiment: Induction of cell proliferation in mouse SVZ-derived neural progenitor cells assessed as neurosphere formation at up to 5 uM measured after 72 hrs by phase contrast microscopic analysis. Type of experiment: functional, tissue-based. The note with it: dose microM <=5, time 72.0 hrs. In a few lines: as §1
Experiment [11] relates to Brain. As to the kind of experiment: Induction of neurogenesis in CD-1 mouse brain assessed as increase in number of BrdU labeled proliferating cells at 5 uM, INH administered once daily for 3 days by confocal microscopic analysis. Type of experiment: functional, tissue-based. The note with it: time 3.0 day. In short, it runs like this:
as §3

In another experiment the test system is HEK-293T. Kind of experiment: Induction of TGFalpha release in serum-starved HEK293T cells coexpressing GFP fused mCherry assessed as reduction in mCherry/GFP ratio at 0.5 uM measured up to 180 mins by time-lapse microscopic analysis. The note with it: Homo sapiens, time min <=180. It is filed as functional, cell-based. In a few lines: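 HEK293T cells transfected with an mCherry-TGFα-GFP fusion (mCherry N-terminal, GFP C-terminal) and left overnight. Cells were then serum-starved 30 min in serum-free medium. Compounds were added at 0.5 μM and time-lapse imaging ran for 180 min. Membrane mCherry/GFP ratio was normalized to the pre-stimulation average, and the mean of n = 40 was reported.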

Activity calls are given as the source filed them. No cut-off for these calls is given here.

As for `CC1=C[C@H]2[C@@]3(O)[C@H](C)[C@@H](OC(=O)C(C)C)[C@]4(OC(=O)C(C)C)[C@H]([C@@H]3C=C(CO)C[C@]2(O)C1=O)C4(C)C`, the result with Neural Progenitor Cell [1], with Brain [3], with Brain [4], in the experiment with Brain [5] and in the experiment with Brain [7] was Active. In addition, the result in the experiment on Brain [2] and with Brain [6] was inactive.
With `CC(=O)O[C@@H]1[C@@H](C)[C@@]2(O)[C@@H](C=C(CO)C[C@]3(O)C(=O)C(C)=C[C@@H]23)[C@@H]2C(C)(C)[C@]12OC(C)=O`, in experiment [8], the Activity is given as 15%. Moreover, the outcome in the experiment with Brain [9], in the experiment with Neural Progenitor Cell [10] and with Brain [11] was Active.
As to `CC1=C[C@H]2[C@@]3(O)[C@H](C)[C@@H](OC(=O)Cc4ccccc4)[C@]4(OC(=O)C(C)C)[C@H]([C@@H]3C=C(CO)C[C@]2(O)C1=O)C4(C)C`, the Activity in [8] amounted to 25%.
With `CC1=C[C@H]2[C@@]3(O)[C@H](C)[C@@H](OC(=O)Cc4ccccc4)[C@]4(OC(=O)Cc5ccccc5)[C@H]([C@@H]3C=C(CO)C[C@]2(O)C1=O)C4(C)C`, in experiment [8], the Activity is 25%.
Regarding `CC1=C[C@H]2[C@@]3(O)[C@H](C)C[C@]4(OC(=O)Cc5ccccc5)[C@H]([C@@H]3C=C(CO)C[C@]2(O)C1=O)[C@@]4(C)COC(=O)C(C)C`, the result in the experiment on Neural Progenitor Cell [1], with HEK-293T and with Neural Progenitor Cell [10] was Active.
Turning to `C/C=C(/C)C(=O)O[C@@H]1[C@@H](C)[C@@]2(O)[C@@H](C=C(CO)C[C@]3(O)C(=O)C(C)=C[C@@H]23)[C@@H]2C(C)(C)[C@]12OC(=O)C(C)C`, the Activity in experiment [8] stood at 15%.
For the compound `CC1=C[C@H]2[C@@]3(O)[C@H](C)[C@@H](O)[C@]4(OC(=O)C(C)C)[C@H]([C@@H]3C=C(CO)C[C@]2(O)C1=O)C4(C)C`, the outcome with HEK-293T and with Neural Progenitor Cell [10] was inactive.
Turning to `CC1=C[C@H]2[C@@]3(O)[C@H](C)[C@@H](OC(=O)C(C)C)[C@]4(OC(=O)Cc5ccccc5)[C@H]([C@@H]3C=C(CO)C[C@]2(O)C1=O)C4(C)C`, in [8], the Activity amounted to 25%.
With `CC1=C[C@H]2[C@@]3(O)[C@H](C)[C@@H](O)[C@]4(O)[C@H]([C@@H]3C=C(CO)C[C@]2(O)C1=O)C4(C)C`, the result in the experiment with HEK-293T was inactive.
